Assay results taken from ChEMBL document CHEMBL4513216, “Probing the Open Global Health Chemical Diversity Library for Multistage-Active Starting Points for Next-Generation Antimalarials” (ACS Infect Dis, 2020).

Assay: Toxicity liver stage against HepG2, at 10uM
Type: cell-based
Parameters: test concentration 10 uM, cell line HepG2-A16-CD81EGFP
Conditions: human, HepG2-A16-CD81EGFP cells; read-out: INHIBITION
Outline: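 Uninfected HepG2-A16-CD81EGFP cells, 3 × 10^3 per well, 1536-well, plated on prespotted compound at 10 μM final, parasite-free screening media added to match infected plates; puromycin 10 μM positive, DMSO 0.5% negative; run in parallel with 48 h PbLuc assay at 37 °C, 5% CO2; viability by CellTiter-Glo luminescence, normalized to controls.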

Compound: CC(C)Oc1cccc(C(=O)C2CCCN(C(=O)c3ccoc3)C2)c1 (configuration not stated)
- cytotoxicity at 10 µM: 1.43%

Compound: C=C(C)CSc1nnc(CCNC(=O)OC(C)(C)C)o1
- cytotoxicity at 10 µM: 8.94%

Compound: CCCC(=O)N(CCN1CCOCC1)c1nc2c(OC)ccc(C)c2s1
- cytotoxicity at 10 µM: -5.02%

Compound: COCCn1ccc2cc(C(=O)N3CCN(S(C)(=O)=O)CC3)ccc21
- cytotoxicity at 10 µM: -6.63%

Compound: Cc1ccc(S(=O)(=O)NCC2(O)CCOc3ccccc32)s1 (configuration not stated)
- cytotoxicity at 10 µM: 5.33%

Compound: N#Cc1ccc(OC2CCN(C(=O)c3ccc(Br)o3)CC2)nc1
- cytotoxicity at 10 µM: 11.2%

Compound: COCCc1noc(C2CCN(C(=O)Nc3cccs3)CC2)n1
- cytotoxicity at 10 µM: -10.6%

Compound: CN(C)c1ccc2c(c1)CN(C(=O)c1ccco1)C2c1cnco1 (configuration not stated)
- cytotoxicity at 10 µM: 31.9%

Compound: Cn1c2c(c(=O)n1C)CN(C(=O)c1ccsc1)CCC2
- cytotoxicity at 10 µM: 5.04%

Compound: CC(C)C(NC(=O)Cn1nc2c(cc1=O)CCCC2)C(=O)O (configuration not stated)
- cytotoxicity at 10 µM: 7.63%

Compound: Cc1cccc(Cn2cc(Br)c(NS(C)(=O)=O)n2)c1
- cytotoxicity at 10 µM: -0.08%

Compound: O=C1N[C@H]2OCCC[C@H]2[C@H](c2ccccc2C(=O)O)N1
- cytotoxicity at 10 µM: 2.62%

Compound: COCCC(=O)N1CCC2(CC1)CN(S(C)(=O)=O)Cc1ccccc1O2
- cytotoxicity at 10 µM: 3.73%

Compound: c1cnc(Nc2cncc(C3CCCN(c4ncccn4)C3)n2)nc1 (configuration not stated)
- cytotoxicity at 10 µM: -2.44%

Compound: COc1ccccc1CC(C)N(C)CCS(C)(=O)=O (configuration not stated)
- cytotoxicity at 10 µM: 7.57%

Compound: CC(NCCCn1ccnc1)c1ccc(N2CCCS2(=O)=O)cc1 (configuration not stated)
- cytotoxicity at 10 µM: -7.49%

Compound: Cc1cnn(CCNCC(=O)N2CCN(c3ccccn3)CC2)c1
- cytotoxicity at 10 µM: 1.22%

Compound: CNC(=O)CCN(C)CC1(c2ccc(Br)cc2)CC1
- cytotoxicity at 10 µM: -12.5%

Compound: NC(=O)CSCCC(=O)NCC1CC1
- cytotoxicity at 10 µM: 6.2%

Compound: Cc1cnn(Cc2ccc(NC(=O)N3CCCCC3CO)cc2)c1 (configuration not stated)
- cytotoxicity at 10 µM: 56.1%

Compound: CNS(=O)(=O)c1ccc(CNC(=O)Nc2ccccn2)s1
- cytotoxicity at 10 µM: -9.11%

Compound: Cc1c(CS(C)(=O)=O)cccc1NCC1CCCCC1
- cytotoxicity at 10 µM: -8.98%

Compound: CCNC(=O)CCC(=O)NC(C)Cc1ccccc1Br (configuration not stated)
- cytotoxicity at 10 µM: -4.99%

Compound: Cc1cc(C)c(CNC(=O)N2CCC(N3CCCCC3)CC2)c(=O)[nH]1
- cytotoxicity at 10 µM: 7.53%

Compound: Cc1cc(C(=O)N2CC(=O)Nc3cnccc32)c(Cl)cc1F
- cytotoxicity at 10 µM: 3.07%

Compound: CC(Nc1ccc(N2C(=O)CCCC2=O)cc1)c1ccc(C#N)cc1 (configuration not stated)
- cytotoxicity at 10 µM: 8.71%

Compound: CCOCC(=O)Nc1ncc(I)cc1C
- cytotoxicity at 10 µM: -4.76%

Compound: Cc1ccc(NC2CCN(C(=O)CCCc3ccccn3)CC2)cc1
- cytotoxicity at 10 µM: 13.3%

Compound: Cc1ccc(C)c(S(=O)(=O)NCCC(=O)NCc2ccoc2)c1
- cytotoxicity at 10 µM: -11.5%

Compound: Cn1cnnc1CCNC(=O)c1ccccc1OC1CCC1
- cytotoxicity at 10 µM: -2.94%

Compound: Cc1nc(NC(=O)c2nn(-c3ccc(F)cc3C)cc2O)n[nH]1
- cytotoxicity at 10 µM: -7.3%

Compound: N#Cc1nccnc1NCCC1CCN(CC(F)(F)F)CC1
- cytotoxicity at 10 µM: 1.6%

Compound: CC(C)OCCS(=O)(=O)c1ccccc1C#N
- cytotoxicity at 10 µM: 8.24%

Compound: O=C(c1ccc2[nH]cnc2c1)N1CCCC1Cn1cccn1 (configuration not stated)
- cytotoxicity at 10 µM: -10%

Compound: CC(C)OCCN1CCN(C(=O)c2cc(-n3cccn3)ccn2)CC1
- cytotoxicity at 10 µM: -0.158%

Compound: Cc1nc(-c2ccccc2)ccc1C(=O)N1CCn2c(C)nnc2C1
- cytotoxicity at 10 µM: 4.01%

Compound: Cc1ccc(C(F)(F)F)cc1NCC(=O)Nc1c(C)nn(C)c1C
- cytotoxicity at 10 µM: -1.86%

Compound: CC(C)c1cnc(CN2C(=O)CC3(CCSC3)C2=O)o1 (configuration not stated)
- cytotoxicity at 10 µM: 17.2%

Compound: CC(C)(C)c1cnc(CN2C(=O)CC3(CCSC3)C2=O)o1 (configuration not stated)
- cytotoxicity at 10 µM: 7.28%

Compound: Cc1nnc(CN(Cc2ccccc2Cl)C2CCCC2)o1
- cytotoxicity at 10 µM: 0.256%

Compound: Cn1cc(CC(CNC(=O)Nc2cccc(Cl)c2)C(N)=O)cn1 (configuration not stated)
- cytotoxicity at 10 µM: -15.5%

Compound: Cc1cccc2c1OCCCC2NCc1nccn1Cc1ccccc1 (configuration not stated)
- cytotoxicity at 10 µM: 1.38%

Compound: CN(C)c1ccc(CNCc2ccc(N3CCOCC3)cc2)cn1
- cytotoxicity at 10 µM: 7.17%

Compound: O=C(Nc1ccc(-n2cccn2)c(F)c1)C1CCN(C(=O)C2CC2)CC1
- cytotoxicity at 10 µM: 1.48%

Compound: Cn1nnnc1SCCC(=O)NCC1Cc2ccccc2O1 (configuration not stated)
- cytotoxicity at 10 µM: 9.35%

Compound: Cc1ccc(CCCC(=O)N2CCC(CS(N)(=O)=O)CC2)s1
- cytotoxicity at 10 µM: 15.6%

Compound: COc1cccc(COCC(=O)NC(C)c2nnc3n2CCC3)c1 (configuration not stated)
- cytotoxicity at 10 µM: -3.36%

Compound: Cn1ncnc1NCc1ccc(Cl)cc1
- cytotoxicity at 10 µM: -4.43%

Compound: Cc1nncn1CCNC(=O)C(C)(C)c1cccc(C(F)(F)F)c1
- cytotoxicity at 10 µM: 8.63%

Compound: CC(CC(=O)Nc1ccc(C(=O)N(C)C)c(Cl)c1)n1cccc1 (configuration not stated)
- cytotoxicity at 10 µM: 7.07%

Compound: Cc1ccc(C2COCCN2C(=O)c2ccc(N(C)C)cc2)o1 (configuration not stated)
- cytotoxicity at 10 µM: 4%

Compound: CCc1cc(NCC(O)CN2CCCCC2)n2ncnc2n1 (configuration not stated)
- cytotoxicity at 10 µM: -7.45%

Compound: Cc1nc(C)n(CC2CCCN(Cc3nnc(-c4ccco4)o3)C2)n1 (configuration not stated)
- cytotoxicity at 10 µM: -8.33%

Compound: O=C(NCc1cc[nH]n1)NC1CCCN(c2ncccn2)C1 (configuration not stated)
- cytotoxicity at 10 µM: -2.26%

Compound: CCCNC(=O)c1nc2c(o1)CN(C(C)=O)C2
- cytotoxicity at 10 µM: -70.6%

Compound: COc1ccc(N2CCN(Cc3nc(CSC)no3)C(C)C2=O)cc1 (configuration not stated)
- cytotoxicity at 10 µM: 3.28%

Compound: CNC(=O)CCN1CCC(c2nnc(Cn3cccn3)n2C2CC2)CC1
- cytotoxicity at 10 µM: 1.53%

Compound: COCC(C)N1CCc2onc(-c3ccc(C(F)(F)F)cc3)c2C1 (configuration not stated)
- cytotoxicity at 10 µM: -6.45%

Compound: COCc1ccc(C(=O)N2CCN(CC=C(C)C)[C@@H]3CS(=O)(=O)C[C@@H]32)o1
- cytotoxicity at 10 µM: 17.2%

Compound: O=C(c1cc2c(s1)CCCCC2)N1CCC(c2ncc[nH]2)CC1
- cytotoxicity at 10 µM: 15.7%

Compound: CCOC(=O)N[C@H]1C[C@@H](C(=O)NCc2cccc(Cl)c2)N(C)C1
- cytotoxicity at 10 µM: -3.89%

Compound: CC[C@H]1CN(C(=O)c2cccc(-n3cnnc3)n2)CC[C@@]1(C)O
- cytotoxicity at 10 µM: 3.66%

Compound: Cc1cc2cccc(NC(=O)N3CCC(N(C)C)C3)c2o1 (configuration not stated)
- cytotoxicity at 10 µM: 1.97%

Compound: CCN(Cc1nccn1C)C(=O)c1ccc(NCCc2c[nH]cn2)nc1
- cytotoxicity at 10 µM: -2.5%

Compound: c1ccc(C2CCCN2C2CCSCC2)nc1 (configuration not stated)
- cytotoxicity at 10 µM: 9.03%

Compound: COc1cccc(OCCNS(C)(=O)=O)c1
- cytotoxicity at 10 µM: 13%

Compound: O=C(CCC(F)(F)F)N1CCCC(c2ncc[nH]2)C1 (configuration not stated)
- cytotoxicity at 10 µM: 2.14%

Compound: O=C(Nc1cccc(CNCc2ccccn2)c1)C1CCCC1
- cytotoxicity at 10 µM: -7.63%

Compound: Cc1n[nH]c(C)c1C1COCCN1C(=O)c1ccc(Cl)o1 (configuration not stated)
- cytotoxicity at 10 µM: -1.01%

Compound: c1ncn(CC2CCCN(Cc3nnc(C4CC4)o3)C2)n1 (configuration not stated)
- cytotoxicity at 10 µM: -14.5%

Compound: O=C(NCCNc1ncccn1)C1CCN(c2ncccn2)CC1
- cytotoxicity at 10 µM: -7.67%

Compound: Cc1cnn(C2CCCN(C(=O)Cc3ccc(-n4cccn4)cc3)C2)c1 (configuration not stated)
- cytotoxicity at 10 µM: 2.55%

Compound: COc1ccc(OC)c(NC(=O)NCC(O)c2ccc(F)c(F)c2)c1 (configuration not stated)
- cytotoxicity at 10 µM: 0.746%

Compound: Cc1ccc(NC2CCN(C(=O)Cc3ccc(C#N)cc3)CC2)nn1
- cytotoxicity at 10 µM: -6.83%

Compound: Cc1nnc(N2CC[C@H]3C[C@@H](C(=O)N4CCCC4)O[C@H]3C2)s1
- cytotoxicity at 10 µM: -70.6%

Compound: CC(=O)N1[C@H](CN(C)C)C[C@@H]2CN(c3ncc(F)cn3)CC[C@@H]21
- cytotoxicity at 10 µM: 5.56%

Compound: COCc1ncn2c1CN(S(=O)(=O)Cc1ccc(C)cc1)CC2
- cytotoxicity at 10 µM: 0.854%

Compound: COCCN1CCO[C@@H]2CN(Cc3ccc(C)o3)C[C@@H]2C1
- cytotoxicity at 10 µM: -7.24%

Compound: O=C(c1cccnc1)N1C[C@@H](c2ccccc2)[C@@]2(CCNC2=O)C1
- cytotoxicity at 10 µM: -6.23%

Compound: Cn1cnc2c1C(COCC1CCOCC1)CN(C1CCOCC1)C2 (configuration not stated)
- cytotoxicity at 10 µM: -4.22%

Compound: CCC=C(C)C(=O)NCc1ccc(OC)nc1
- cytotoxicity at 10 µM: -4.13%

Compound: O=C(NCC1(COc2cnccn2)C[C@@H](O)[C@@H](O)C1)C1CCOCC1 (some centres not stated)
- cytotoxicity at 10 µM: -2.48%
